The values below come from ChEMBL document CHEMBL2346637, “Effects of alkyl side chain modification of coenzyme Q10 on mitochondrial respiratory chain function and cytoprotection” (Bioorg Med Chem, 2013).

The test system of assay [1] is CCRF-CEM. Briefly: Cytoprotective effect in human CEM cells assessed as reduction of diethyl maleate-induced oxidative stress measured cell viability at 5 uM incubated for 17 hrs prior to diethyl maleate challenge measured after 6 hrs by trypan blue exclusion assay relative to untreated control. The class given is functional. The procedure, abridged: (§1)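 CEM cells seeded at 5 × 10⁵ cells/mL with compound and held 17 h at 37 °C, 5% CO₂. Oxidative stress then induced with 5 mM DEM for 6 h. Viability counted on a hemocytometer by 0.4% trypan blue exclusion and expressed as percent of untreated control (untreated = 100%). Means ± S.E.M., n = 3.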

Assay [2] relates to CCRF-CEM. Briefly: Cytoprotective effect in human CEM cells assessed as reduction of diethyl maleate-induced oxidative stress measured cell viability at 1 uM incubated for 17 hrs prior to diethyl maleate challenge measured after 6 hrs by trypan blue exclusion assay relative to untreated control. The assay is classed as functional. Summed up: as §1
Assay [3] concerns CCRF-CEM. As to the kind of experiment: Cytoprotective effect in human CEM cells assessed as reduction of diethyl maleate-induced oxidative stress measured cell viability at 0.5 uM incubated for 17 hrs prior to diethyl maleate challenge measured after 6 hrs by trypan blue exclusion assay relative to untreated control. The assay is classed as functional. Summed up:
as §1

For assay [4], the system named is CCRF-CEM. As to the kind of experiment: Cytoprotective effect in human CEM cells assessed as reduction of diethyl maleate-induced oxidative stress measured cell viability at 0.1 uM incubated for 17 hrs prior to diethyl maleate challenge measured after 6 hrs by trypan blue exclusion assay relative to untreated control. The assay is classed as functional. The procedure, abridged: as §1

For assay [5], the system named is CCRF-CEM. As to the kind of experiment: Blockade of diethyl maleate-induced mitochondrial membrane potential collapse in human CEM cells assessed as cells with intact mitochondrial membrane potential at 1 uM incubated for 16 hrs prior to diethyl maleate challenge measured after 120 mins by TMRM-based flow cytometric analysis (reference value: 12%). The class given is functional. The procedure, abridged:
(§2)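 Pretreatment: CEM cells (5 × 10⁵) with or without compound for 16 h, then 5 mM DEM for 120 min. Cells washed and resuspended in PBS with glucose, stained with 250 nM TMRM for 15 min at 37 °C in the dark, washed, and read at once by flow cytometry (488 nm excitation, FL2-H). 10,000 events per run. Percentage of cells with intact potential taken from the top-right quadrant. FCCP served as depolarized control. Means ± SEM of three independent experiments in duplicate.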

Assay [6] concerns CCRF-CEM. As to the kind of experiment: Blockade of diethyl maleate-induced mitochondrial membrane potential collapse in human CEM cells assessed as cells with intact mitochondrial membrane potential at 0.5 uM incubated for 16 hrs prior to diethyl maleate challenge measured after 120 mins by TMRM-based flow cytometric analysis (reference value: 12%). The assay is classed as functional. Summed up: as §2
On the technique in general: Flow cytometry measures light scatter and fluorescence of single cells or particles in a stream.

Assay [7] concerns CCRF-CEM. As to the kind of experiment: Antioxidant activity in human CEM cells assessed as suppression of diethyl maleate-induced ROS production at 2.5 uM incubated for 16 hrs prior to diethyl maleate challenge measured after 1 hr by DCFH-DA staining-based flow cytometric analysis relative to untreated control. The class given is functional. The procedure, abridged: (§3)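 CEM cells (5 × 10⁵ in 1 mL) preincubated with compound 16 h at 37 °C, 5% CO₂; then 5 mM DEM for 1 h. Cells washed in PBS and loaded with 10 µM DCFH-DA for 25 min at 37 °C in the dark, then washed twice. Read by flow cytometry, 488 nm excitation, FL1-H 530 nm channel, 10,000 events after debris gating.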

Assay [8] concerns CCRF-CEM. As to the kind of experiment: Antioxidant activity in human CEM cells assessed as suppression of diethyl maleate-induced ROS production at 1 uM incubated for 16 hrs prior to diethyl maleate challenge measured after 1 hr by DCFH-DA staining-based flow cytometric analysis relative to untreated control. The class given is functional. Summed up:
as §3

Assay [9] is described as follows: Effect on cellular respiration in rat RGC5 cells assessed as increase in mitochondrial oxygen consumption at 10 uM after 24 hrs by fluorescence assay relative to vehicle-treated control. The class given is functional. Summed up:
(§4)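 RGC-5 cells (DMEM, 10% FBS, phenol-red free) at 70,000 per well in 384-well oxygen biosensor plates, allowed to attach 20–30 min. Compounds added from DMSO stock via PBS dilution, final 3 or 10 µM, 0.1% DMSO. Six vehicle and six FCCP wells per plate. Incubated at 37 °C, 5% CO₂ for 1.5 or 24 h. Fluorescence read at 485/630 nm and expressed as fold change over vehicle at each time point. Two-tailed t test.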

The nature of assay [10]: Effect on cellular respiration in rat RGC5 cells assessed as increase in mitochondrial oxygen consumption at 3 uM after 24 hrs by fluorescence assay relative to vehicle-treated control. The assay is classed as functional. Summed up:
as §4

A short description of assay [11]: Effect on cellular respiration in rat RGC5 cells assessed as increase in mitochondrial oxygen consumption at 10 uM after 1.5 hrs by fluorescence assay relative to vehicle-treated control. The assay is classed as functional. The procedure, abridged:
as §4

A short description of assay [12]: Effect on cellular respiration in rat RGC5 cells assessed as increase in mitochondrial oxygen consumption at 3 uM after 1.5 hrs by fluorescence assay relative to vehicle-treated control. The class given is functional. The procedure, abridged: as §4
The nature of assay [13]: Inhibition of NADH-ubiquinone oxidoreductase activity in bovine heart submitochondrial particles using coenzyme Q1 as substrate after 5 mins by spectrophotometric analysis. More on the design: species or system Bos taurus. Summed up:
(§5)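 Twelve micrograms of bovine heart SMPs incubated 5 min at 39 °C with compound in 50 mM phosphate buffer, pH 7.4, with 0.25 M sucrose, 1 mM MgCl₂, antimycin A and 2 mM KCN. Reaction started with NADH and coenzyme Q₁ (each 50 µM). Decrease in NADH absorbance read at 340 nm. IC₅₀ and maximum achievable inhibition reported.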

The species named for assay [14] is Bos taurus. Briefly: Inhibition of NADH oxidase in bovine heart submitochondrial particles at 10 uM after 5 mins by spectrophotometric analysis relative to untreated control. More on the design: scale not given: the % may be the effect or the level left. Summed up:
(§6)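 Bovine heart SMPs, stored in 0.25 M sucrose/10 mM Tris–HCl pH 7.4, were assayed at 30 µg protein/mL in 50 mM Hepes pH 7.5 with 5 mM MgCl₂ at 30 °C. SMPs pre-equilibrated with inhibitor for 5 min. NADH oxidation followed at 340 nm (ε 6.22 mM⁻¹ cm⁻¹). Initial rates taken from the linear trace and expressed relative to untreated control.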

The species named for assay [15] is Bos taurus. Briefly: Inhibition of NADH oxidase in bovine heart submitochondrial particles at 5 uM after 5 mins by spectrophotometric analysis relative to untreated control. More on the design: scale not given: the % may be the effect or the level left. Summed up:
as §6

For assay [16], the species on record is Bos taurus. Briefly: Inhibition of NADH oxidase in bovine heart submitochondrial particles at 1 uM after 5 mins by spectrophotometric analysis relative to untreated control. More on the design: scale not given: the % may be the effect or the level left. Summed up:
as §6

Assay [17] is filed under the species Bos taurus. As to the kind of experiment: Inhibition of NADH-ubiquinone oxidoreductase activity in bovine heart submitochondrial particles using coenzyme Q1 as substrate after 5 mins by spectrophotometric analysis relative to untreated control. The procedure, abridged:
as §5

The IC50 is the concentration that gives 50% inhibition. As to `CCCCCCCCCCCCCCCC1=C(C)C(=O)C(OC)=C(OC)C1=O`, the Activity in assay [1] was 94%; in assay [2], 90%; in assay [3], 87%; in assay [4], 82%; in [5], 92%; in assay [6], 86%. Also, the Activity in [7] and in assay [8] was 100% throughout. Also, the “fold change (FC)” value in [9] is 1.52; in [10], 1.49; in [11] it was 1.15; in assay [12] it was 1.14. This molecule yielded an IC50 in assay [13] of more than 30 µM. The activity came to 59.7% in assay [14], 66.3% in [15] and 85.2% in [16].

On to `COC1=C(OC)C(=O)C(CCCCCCCCCCO)=C(C)C1=O` [IDEBENONE], for which the Activity was determined as 74% in assay [1]; 71% in [2]; 38% in [3]; 25% in [4]; 59% in [5]; 35% in assay [6]. The results for the Activity in assay [7] and in assay [8] were 65% and 45%, respectively. Moreover, the “fold change (FC)” value in assay [9] is 0.98; in [10] it was 0.98; in assay [11], 0.99; in assay [12], 1.12. Moreover, the Imax in assay [17] came to 75%. This molecule also yielded an IC50 in assay [13] of 5.8 µM. The activity turned out to be 13.4% in [14], 20.3% in assay [15] and 58.3% in assay [16].

Regarding `CCCCCCCCCCC1=C(C)C(=O)C(OC)=C(OC)C1=O` [DECYLUBIQUINONE], the Activity came out at 87% in assay [1]; 79% in [2]; 62% in [3]; 69% in assay [4]; 88% in assay [5]; 78% in assay [6]. Besides, the results for the Activity in assay [7] and in assay [8] were 95% and 80%, respectively. Besides, the “fold change (FC)” value in assay [9] is 1.08; in [10], 0.99; in assay [11], 1.2; in [12] it was 1.19. The IC50 in assay [13] was more than 30 µM. For the same molecule, the activity in [14] stood at 61.5%; in [15] it was 83.3%; in [16] it was 93.5%.

In the case of `COC1=C(OC)C(=O)C(CCCCCCCCCCC2CCCCC2)=C(C)C1=O`, the Activity was 93% in assay [1]; 87% in assay [2]; 83% in assay [3]; 76% in [4]; 91% in assay [5]; 84% in assay [6]. Moreover, the Activity in assay [7] and in assay [8] was 100% throughout. The “fold change (FC)” value was found to be 1.51 in assay [9], 1.06 in [10], 1.21 in assay [11] and 1.17 in assay [12]. Moreover, the Imax in assay [17] was determined as 55.4%. In addition, in assay [13], it took 14.9 µM to reach half-maximal inhibition (IC50). In addition, the activity in assay [14] is 78.7%; in assay [15] it was 81.9%; in assay [16], 88.3%.

For the molecule `COC1=C(OC)C(=O)C(CCCCCCCCC(C)(C)C)=C(C)C1=O`, the Activity was found to be 93% in assay [1]; 72% in assay [2]; 43% in assay [3]; 9% in assay [4]; 85% in assay [5]; 70% in [6]. The Activity is reported as 100% in [7] and 88% in [8]. In addition, the “fold change (FC)” value in [9] was found to be 1.16; in [10], 1.55; in [11], 1.05; in assay [12] it was 1.08. Further, the Imax in assay [17] was 69%. The molecule also displayed an IC50 in [13] of 14.7 µM. Also, the activity in assay [14] is 36.2%; in [15] it was 50.6%; in [16], 68.3%.

On to `COC1=C(OC)C(=O)C(CCCCCCCCCCN=[N+]=[N-])=C(C)C1=O`, for which the Activity in [1] came out at 92%; in [2], 72%; in [3], 21%; in assay [4], 11%; in assay [5], 65%; in assay [6], 50%. Moreover, the figures for the Activity in [7] and in assay [8] were 87% and 71%, respectively. Also, the “fold change (FC)” value in assay [9] is on record as 1.01; in assay [10], 1.68; in assay [11] it was 0.97; in assay [12] it was 1.01. The half-maximal inhibitory concentration (IC50) in [13] was more than 30 µM. Moreover, the activity in assay [14] is 64%; in assay [15] it was 75%; in assay [16], 89.8%.
